Results from ChEMBL document CHEMBL4043182, “On the synthesis of quinone-based BODIPY hybrids: New insights on antitumor activity and mechanism of action in cancer cells” (Bioorg Med Chem Lett, 2017).
The source made the active and inactive calls. No cut-off for these calls is given here.

Assays:
[1] = test system: L929; assay: Induction of oxidative stress in mouse L929 cells assessed as total GSH levels at 5 uM after 24 hrs by spectrophotometric analysis (reference value: 3.76 +/- 0.51 microg/mg); format: cell-based; details: l929, 24 h
[2] = test system: L929; assay: Geno-toxicity in mouse L929 cells assessed as induction of DNA damage at 2.5 to 10 uM treated 24 hrs post NAC addition measured after 24 hrs by alkaline comet assay; format: cell-based; details: l929, 24 h
Method in brief: (§1)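 Alkaline comet assay after 24 h at 2.5, 5 and 10 µM, with or without 24 h pretreatment with 5 mM NAC. Cells were trypsinized and embedded in 0.75% low-melting agarose, then lysed at pH 10, 4 °C, ≥1 h. DNA was unwound 20 min at pH >13 and electrophoresed 20 min at 25 V, 300 mA (0.86 V/cm), then stained with ethidium bromide. 100 cells (2 slides) were scored in classes 0–4 for a damage index. Mean ± SEM, three independent experiments in triplicate.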

[3] = test system: SF-295; assay: Induction of oxidative stress in human SF295 cells assessed as total GSSG levels at 5 uM after 24 hrs by spectrophotometric analysis (reference value: 1.31 +/- 0.55 microg/mg); format: functional
[4] = Selectivity index, ratio of IC50 for mouse L929 cells to IC50 for human PC3 cells; format: functional
Method in brief: (§2)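 Selectivity index is the ratio of the IC50 in a non-cancer murine line (V79 or L929) to the IC50 in the cancer line. […] MTT was 0.5 mg/mL for 3 h, formazan dissolved in DMSO and read at 595 nm as % of control. IC50s were derived by nonlinear regression; triplicate, at least three repeats.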

[5] = test system: HCT-116; assay: Induction of lipid peroxidation in human HCT116 cells assessed as increase in MDA levels at 2.5 to 10 uM treated 24 hrs post NAC addition measured after 24 hrs by TBARS assay; format: functional, cell-based
Method in brief: (§3)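 TBARS: cells were exposed 24 h, with or without 24 h prior 5 mM NAC, and lysed in Tris-HCl. Lysate was heated with TCA/0.25 M HCl and 6.7 mg/mL TBA for 15 min at 100 °C, centrifuged, and read at 532 nm. Hydrolyzed tetramethoxypropane served as standard, with values normalized to protein. H2O2 (10 µM) was the positive control. Three independent experiments in triplicate; ANOVA/Tukey.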

[6] = test system: SF-295; assay: Induction of oxidative stress in human SF295 cells assessed as total intracellular thiol levels at 5 uM treated 24 hrs post NAC addition measured after 24 hrs by spectrophotometric analysis (reference value: 4.51 +/- 0.83 microg/mg); format: functional
Method in brief: (§4)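 Cells were pretreated 24 h with 5 mM NAC, then exposed 24 h to test compound at 5 µM. Controls received 0.1% DMSO. Extracts were prepared by sonication and HClO4 precipitation, then neutralized with KOH. Total glutathione was read by DTNB/glutathione reductase/NADPH rate at 412 nm. GSSG was measured after 4-vinylpyridine (0.1%, 1 h, RT) and GSH derived by difference. Values are normalized to protein, triplicates, three independent runs.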

[7] = test system: HCT-116; assay: Induction of oxidative stress in human HCT116 cells assessed as GSH to GSSG ratio at 5 uM after 24 hrs by spectrophotometric analysis (reference value: 3.09 +/- 0.33 microg/mg); format: functional
[8] = Drug uptake in lysosomes of human PC3 cells at 5 uM after 10 mins by LysoTracker Red dye-based confocal microscopic analysis; format: ADME, cell-based; details: pc-3, 10 min
Method in brief: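 PC3 cells were grown in DMEM with 10% FBS, antibiotics and 2 mM L-glutamine at 37 °C, 5% CO2. Cells were incubated with compound (5 µM) plus LysoTracker Red or MitoTracker Red for 10 min at 37 °C. Live cells were imaged in phenol red-free DMEM by confocal microscopy with a 40X oil objective, exciting at 488 nm (compound) and 543 nm (tracker dyes).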

[9] = Selectivity index, ratio of IC50 for mouse L929 cells to IC50 for human SF295 cells; format: functional; method in brief: as §2
[10] = test system: L929; assay: Induction of oxidative stress in mouse L929 cells assessed as total intracellular thiol levels at 5 uM after 24 hrs by spectrophotometric analysis (reference value: 4.87 +/- 0.25 microg/mg); format: cell-based; details: l929, 24 h
[11] = test system: L929; assay: Cytotoxicity against mouse L929 cells after 24 hrs in absence of GSH-OEt by MTT assay; format: cell-based; details: L929, 24 h
Method in brief: (§5)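 24 h MTT exposure (0.04–40.92 µM in 0.1% DMSO), with or without co-treatment with GSH ethyl ester (15 mM) to gauge the ROS contribution. MTT was 0.5 mg/mL for 3 h, with formazan dissolved in DMSO and absorbance at 595 nm expressed as % of control. Triplicate, repeated at least three times.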

[12] = test system: L929; assay: Cytotoxicity against mouse L929 cells after 24 hrs in presence of GSH-OEt by MTT assay; format: cell-based; details: L929, 24 h; method in brief: as §5
[13] = test system: PC-3; assay: Induction of oxidative stress in human PC3 cells assessed as total intracellular thiol levels at 5 uM treated 24 hrs post NAC addition measured after 24 hrs by spectrophotometric analysis (reference value: 4.23 +/- 0.75 microg/mg); format: functional; method in brief: as §4
[14] = test system: PC-3; assay: Cytotoxicity against human PC3 cells after 24 hrs in presence of GSH-OEt by MTT assay; format: functional, cell-based; details: PC-3, 24 h; method in brief: as §5
[15] = test system: L929; assay: Induction of oxidative stress in mouse L929 cells assessed as total GSH levels at 5 uM treated 24 hrs post NAC addition measured after 24 hrs by spectrophotometric analysis (reference value: 3.76 +/- 0.51 microg/mg); format: cell-based; details: l929, 24 h
[16] = test system: HCT-116; assay: Cytotoxicity against human HCT116 cells after 24 hrs in absence of GSH-OEt by MTT assay; format: functional, cell-based; details: HCT-116, 24 h; method in brief: as §5
[17] = test system: SF-295; assay: Induction of lipid peroxidation in human SF295 cells assessed as increase in MDA levels at 2.5 to 10 uM after 24 hrs in absence of NAC by TBARS assay; format: functional, cell-based; method in brief: as §3
[18] = test system: PC-3; assay: Induction of oxidative stress in human PC3 cells assessed as GSH to GSSG ratio at 5 uM after 24 hrs by spectrophotometric analysis (reference value: 2.69 +/- 0.21 microg/mg); format: functional
[19] = test system: HCT-116; assay: Geno-toxicity in human HCT116 cells assessed as induction of DNA damage at 2.5 to 10 uM treated 24 hrs post NAC addition measured after 24 hrs by alkaline comet assay; format: functional, cell-based; method in brief: as §1
[20] = test system: SF-295; assay: Induction of oxidative stress in human SF295 cells assessed as GSH to GSSG ratio at 5 uM after 24 hrs by spectrophotometric analysis (reference value: 2.34 +/- 0.56 microg/mg); format: functional
[21] = test system: HCT-116; assay: Induction of oxidative stress in human HCT116 cells assessed as total GSSG levels at 5 uM after 24 hrs by spectrophotometric analysis (reference value: 1.19 +/- 0.37 microg/mg); format: functional
[22] = Selective index, ratio of IC50 for mouse L929 cells to IC50 for human SW620 cells; method in brief: as §2
[23] = test system: SF-295; assay: Induction of oxidative stress in human SF295 cells assessed as total GSSG levels at 5 uM treated 24 hrs post NAC addition measured after 24 hrs by spectrophotometric analysis (reference value: 1.31 +/- 0.55 microg/mg); format: functional; method in brief: as §4
[24] = test system: PC-3; assay: Induction of lipid peroxidation in human PC3 cells assessed as increase in MDA levels at 2.5 to 10 uM after 24 hrs in absence of NAC by TBARS assay; format: functional, cell-based; method in brief: as §3

Compound: CC1(C)OC2=C(C(=O)C(=O)c3ccccc32)C1n1cc(CNC2=[N+]3C(=C(c4ccccc4)c4ccc(Cl)n4[B-]3(F)F)C=C2)nn1 (centres undefined)
- Activity [1]: 1.15 µg/mg
- Activity [2]: Toxic
- Activity [3]: 2.09 µg/mg
- Ratio IC50 [4]: 2.4
- Activity [5]: inactive
- Activity [6]: 4.72 µg/mg
- Activity [7]: 0.56 µg/mg
- Drug uptake [8]: Metabolite_Notdetected
- Ratio IC50 [9]: 3
- Activity [10]: 3.5 µg/mg
- IC50 [11]: 5.91 µM
- IC50 [12]: 12.4 µM
- Activity [13]: 4.26 µg/mg
- IC50 [14]: 15.8 µM
- Activity [15]: 3.89 µg/mg
- IC50 [16]: 5.28 µM
- Activity [17]: Active
- Activity [18]: 0.37 µg/mg
- Activity [19]: Active
- Activity [20]: 0.39 µg/mg
- Activity [21]: 2.01 µg/mg
- Ratio IC50 [22]: 1.4
- Activity [23]: 1.21 µg/mg
- Activity [24]: Active
